The source of these data is ChEMBL document CHEMBL1149538, “A high-throughput assay for O-GlcNAc transferase detects primary sequence preferences in peptide substrates” (Bioorg Med Chem Lett, 2007).

Where a SMILES comes first, the peptide text is derived from it.

This experiment has as its target T1, UDP-N-acetylglucosamine--peptide N-acetylglucosaminyltransferase 110 kDa subunit (Homo sapiens) (UniProt O15294).
T1 sequence (whole entry): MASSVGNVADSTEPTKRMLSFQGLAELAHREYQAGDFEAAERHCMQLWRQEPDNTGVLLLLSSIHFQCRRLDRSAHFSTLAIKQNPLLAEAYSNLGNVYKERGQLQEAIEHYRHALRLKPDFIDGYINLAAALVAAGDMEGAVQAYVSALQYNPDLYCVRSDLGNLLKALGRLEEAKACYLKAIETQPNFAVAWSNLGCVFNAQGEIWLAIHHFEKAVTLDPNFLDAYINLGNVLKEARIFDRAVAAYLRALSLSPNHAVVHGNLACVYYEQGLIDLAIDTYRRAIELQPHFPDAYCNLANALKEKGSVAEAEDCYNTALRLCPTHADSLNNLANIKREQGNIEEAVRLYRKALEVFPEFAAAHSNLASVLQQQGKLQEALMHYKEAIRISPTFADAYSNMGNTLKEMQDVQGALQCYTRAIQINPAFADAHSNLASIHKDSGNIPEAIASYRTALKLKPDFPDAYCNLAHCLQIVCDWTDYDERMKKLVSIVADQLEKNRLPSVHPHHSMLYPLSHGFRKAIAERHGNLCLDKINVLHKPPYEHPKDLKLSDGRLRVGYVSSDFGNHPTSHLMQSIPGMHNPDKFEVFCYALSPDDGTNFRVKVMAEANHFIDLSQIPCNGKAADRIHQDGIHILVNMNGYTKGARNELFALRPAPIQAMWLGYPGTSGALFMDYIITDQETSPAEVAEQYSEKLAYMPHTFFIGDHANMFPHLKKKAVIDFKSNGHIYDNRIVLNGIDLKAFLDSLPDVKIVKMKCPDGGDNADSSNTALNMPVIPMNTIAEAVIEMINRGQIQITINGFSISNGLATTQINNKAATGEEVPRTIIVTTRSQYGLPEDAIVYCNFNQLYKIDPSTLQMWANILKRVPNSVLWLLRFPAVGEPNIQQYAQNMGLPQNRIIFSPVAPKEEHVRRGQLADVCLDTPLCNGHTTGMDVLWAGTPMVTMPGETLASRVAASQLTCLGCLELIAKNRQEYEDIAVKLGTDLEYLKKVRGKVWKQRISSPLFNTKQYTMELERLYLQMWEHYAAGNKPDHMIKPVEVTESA
The experiment is described as follows: Binding affinity to human OGT expressed in Escherichia coli […] cells assessed as alpha-FLAG-HRP activity relative to alpha-A-crystallin peptide by azido-ELISA. The settings on record: BL21-DE3. A digest of the protocol:
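Biotinylated peptides are reacted at saturating levels with Ni-column-purified human OGT from E. coli BL21(DE3), plus UDP-GlcNAz 62.5 μM, MgCl2 12.5 μM and β-mercaptoethanol 1 mM, for 4 h at 37 °C. Reactions are stopped with pH 4.5 sodium acetate and captured on NeutrAvidin. Product is tagged with phosphine-FLAG, detected by anti-FLAG-HRP/TMB at A450, normalized to the parent peptide after Ala-peptide background subtraction. Data are from 3 experiments, each in triplicate.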
Background: ELISA stands for enzyme-linked immunosorbent assay.

In the case of `CC(C)[C@H](NC(=O)[C@@H]1CCCN1C(=O)[C@@H]1CCCN1C(=O)[C@H](C)N)C(=O)N[C@@H](CO)C(=O)N[C@@H](CCCNC(=N)N)C(=O)N[C@@H](CCC(=O)O)C(=O)N[C@@H](CCC(=O)O)C(=O)N[C@@H](CCCCN)C(=O)O` (H-APPVSREEK-OH), the Activity worked out at 0.1. The figure for `CC(C)[C@H](NC(=O)[C@@H]1CCCN1C(=O)[C@H](C)NC(=O)[C@H](C)N)C(=O)N[C@@H](CO)C(=O)N[C@@H](CCCNC(=N)N)C(=O)N[C@@H](CCC(=O)O)C(=O)N[C@@H](CCC(=O)O)C(=O)N[C@@H](CCCCN)C(=O)O` (H-AAPVSREEK-OH) is 0.4.

Take `CC[C@H](C)[C@H](NC(=O)[C@H](C)N)C(=O)N[C@@H](C)C(=O)N[C@H](C(=O)N[C@@H](CO)C(=O)N[C@@H](CCCNC(=N)N)C(=O)N[C@@H](CCC(=O)O)C(=O)N[C@@H](CCC(=O)O)C(=O)N[C@@H](CCCCN)C(=O)O)C(C)C` (H-AIAVSREEK-OH): the Activity is 0.1. The same measure for `CC(C)[C@H](NC(=O)[C@@H]1CCCN1C(=O)[C@H](CCCNC(=N)N)NC(=O)[C@H](C)N)C(=O)N[C@@H](CO)C(=O)N[C@@H](CCCNC(=N)N)C(=O)N[C@@H](CCC(=O)O)C(=O)N[C@@H](CCC(=O)O)C(=O)N[C@@H](CCCCN)C(=O)O` (H-ARPVSREEK-OH): 0; for `CC[C@H](C)[C@H](NC(=O)[C@H](CO)NC(=O)[C@@H](NC(=O)[C@@H]1CCCN1C(=O)[C@@H](NC(=O)[C@H](C)N)[C@@H](C)CC)C(C)C)C(=O)N[C@@H](CCC(=O)O)C(=O)N[C@@H](CCC(=O)O)C(=O)N[C@@H](CCCCN)C(=O)O` (H-AIPVSIEEK-OH): 0.1. The same measure for `CC[C@H](C)[C@H](NC(=O)[C@H](C)N)C(=O)N1CCC[C@H]1C(=O)N[C@H](C(=O)N[C@@H](CO)C(=O)N[C@@H](CCCNC(=N)N)C(=O)N[C@@H](CCC(=O)O)C(=O)N1CCC[C@H]1C(=O)N[C@@H](CCCCN)C(=O)O)C(C)C` (H-AIPVSREPK-OH): 0.3.

As for `CC[C@H](C)[C@H](NC(=O)[C@H](C)N)C(=O)N1CCC[C@H]1C(=O)N1CCC[C@H]1C(=O)N[C@@H](CO)C(=O)N[C@@H](CCCNC(=N)N)C(=O)N[C@@H](CCC(=O)O)C(=O)N[C@@H](CCC(=O)O)C(=O)N[C@@H](CCCCN)C(=O)O` (H-AIPPSREEK-OH), the Activity turned out to be 0.1. The figure for `CC[C@H](C)[C@H](NC(=O)[C@@H]1CCCN1)C(=O)N1CCC[C@H]1C(=O)N[C@H](C(=O)N[C@@H](CO)C(=O)N[C@@H](CCCNC(=N)N)C(=O)N[C@@H](CCC(=O)O)C(=O)N[C@@H](CCC(=O)O)C(=O)N[C@@H](CCCCN)C(=O)O)C(C)C` (H-PIPVSREEK-OH) is 1.8; for `CC[C@H](C)[C@H](NC(=O)[C@H](C)N)C(=O)N1CCC[C@H]1C(=O)N[C@H](C(=O)N[C@@H](CO)C(=O)N[C@@H](CCCNC(=N)N)C(=O)N[C@@H](CCCNC(=N)N)C(=O)N[C@@H](CCC(=O)O)C(=O)N[C@@H](CCCCN)C(=O)O)C(C)C` (H-AIPVSRREK-OH) it is 0.6; for `CC[C@H](C)[C@H](NC(=O)[C@H](C)N)C(=O)N1CCC[C@H]1C(=O)N[C@H](C(=O)N[C@@H](CO)C(=O)N[C@@H](CCCNC(=N)N)C(=O)N[C@@H](CCC(=O)O)C(=O)N[C@@H](CCC(=O)O)C(=O)N[C@@H](CCCCN)C(=O)O)C(C)C` (H-AIPVSREEK-OH) it is 1. The figure for `CC[C@H](C)[C@H](NC(=O)[C@H](C)N)C(=O)N1CCC[C@H]1C(=O)N[C@H](C(=O)N[C@@H](CO)C(=O)N[C@@H](CCCNC(=N)N)C(=O)N[C@@H](CCC(=O)O)C(=O)N[C@@H](C)C(=O)N[C@@H](CCCCN)C(=O)O)C(C)C` (H-AIPVSREAK-OH) is 0.6; for `CC[C@H](C)[C@H](N)C(=O)N[C@H](C(=O)N1CCC[C@H]1C(=O)N[C@H](C(=O)N[C@@H](CO)C(=O)N[C@@H](CCCNC(=N)N)C(=O)N[C@@H](CCC(=O)O)C(=O)N[C@@H](CCC(=O)O)C(=O)N[C@@H](CCCCN)C(=O)O)C(C)C)[C@@H](C)CC` (H-IIPVSREEK-OH) it is 1.6.

Turning to `CC[C@H](C)[C@H](NC(=O)[C@H](C)N)C(=O)N1CCC[C@H]1C(=O)N[C@H](C(=O)N[C@@H](CO)C(=O)N[C@@H](CCCNC(=N)N)C(=O)N[C@@H](C)C(=O)N[C@@H](CCC(=O)O)C(=O)N[C@@H](CCCCN)C(=O)O)C(C)C` (H-AIPVSRAEK-OH), the Activity is 5. The figure for `CC[C@H](C)[C@H](NC(=O)[C@H](C)N)C(=O)N1CCC[C@H]1C(=O)N[C@H](C(=O)N[C@@H](CO)C(=O)N[C@@H](CCCNC(=N)N)C(=O)N1CCC[C@H]1C(=O)N[C@@H](CCC(=O)O)C(=O)N[C@@H](CCCCN)C(=O)O)C(C)C` (H-AIPVSRPEK-OH) is 4.7.

For `CC[C@H](C)[C@H](NC(=O)[C@H](C)N)C(=O)N1CCC[C@H]1C(=O)N[C@H](C(=O)N[C@@H](CO)C(=O)N[C@@H](C)C(=O)N[C@@H](CCC(=O)O)C(=O)N[C@@H](CCC(=O)O)C(=O)N[C@@H](CCCCN)C(=O)O)C(C)C` (H-AIPVSAEEK-OH), the Activity was 0. The figure for `CC[C@H](C)[C@H](NC(=O)[C@H](C)N)C(=O)N1CCC[C@H]1C(=O)N[C@@H](CCCNC(=N)N)C(=O)N[C@@H](CO)C(=O)N[C@@H](CCCNC(=N)N)C(=O)N[C@@H](CCC(=O)O)C(=O)N[C@@H](CCC(=O)O)C(=O)N[C@@H](CCCCN)C(=O)O` (H-AIPRSREEK-OH) is 0; for `CC[C@H](C)[C@H](NC(=O)[C@@H](N)CCC(=O)O)C(=O)N1CCC[C@H]1C(=O)N[C@H](C(=O)N[C@@H](CO)C(=O)N[C@@H](CCCNC(=N)N)C(=O)N[C@@H](CCC(=O)O)C(=O)N[C@@H](CCC(=O)O)C(=O)N[C@@H](CCCCN)C(=O)O)C(C)C` (H-EIPVSREEK-OH) it is 1.

Turning to `CC[C@H](C)[C@H](NC(=O)[C@H](C)N)C(=O)N[C@@H](CCC(=O)O)C(=O)N[C@H](C(=O)N[C@@H](CO)C(=O)N[C@@H](CCCNC(=N)N)C(=O)N[C@@H](CCC(=O)O)C(=O)N[C@@H](CCC(=O)O)C(=O)N[C@@H](CCCCN)C(=O)O)C(C)C` (H-AIEVSREEK-OH), the Activity was 0.

As for `CC[C@H](C)[C@H](NC(=O)[C@H](C)N)C(=O)N1CCC[C@H]1C(=O)N[C@H](C(=O)N[C@@H](CO)C(=O)N1CCC[C@H]1C(=O)N[C@@H](CCC(=O)O)C(=O)N[C@@H](CCC(=O)O)C(=O)N[C@@H](CCCCN)C(=O)O)C(C)C` (H-AIPVSPEEK-OH), the Activity turned out to be 0. With `CC[C@H](C)[C@H](NC(=O)[C@@H]1CCCN1C(=O)[C@@H](NC(=O)[C@H](C)N)[C@@H](C)CC)C(=O)N[C@@H](CO)C(=O)N[C@@H](CCCNC(=N)N)C(=O)N[C@@H](CCC(=O)O)C(=O)N[C@@H](CCC(=O)O)C(=O)N[C@@H](CCCCN)C(=O)O` (H-AIPISREEK-OH), the Activity was 0.3. The same measure for `CC[C@H](C)[C@H](NC(=O)[C@H](C)N)C(=O)N1CCC[C@H]1C(=O)N[C@@H](CCC(=O)O)C(=O)N[C@@H](CO)C(=O)N[C@@H](CCCNC(=N)N)C(=O)N[C@@H](CCC(=O)O)C(=O)N[C@@H](CCC(=O)O)C(=O)N[C@@H](CCCCN)C(=O)O` (H-AIPESREEK-OH): 0.2.

Take `CC(C)[C@H](NC(=O)[C@@H]1CCCN1C(=O)[C@H](CCC(=O)O)NC(=O)[C@H](C)N)C(=O)N[C@@H](CO)C(=O)N[C@@H](CCCNC(=N)N)C(=O)N[C@@H](CCC(=O)O)C(=O)N[C@@H](CCC(=O)O)C(=O)N[C@@H](CCCCN)C(=O)O` (H-AEPVSREEK-OH): the Activity was determined as 0.5.

For the molecule `CC[C@H](C)[C@H](NC(=O)[C@@H](N)CCCNC(=N)N)C(=O)N1CCC[C@H]1C(=O)N[C@H](C(=O)N[C@@H](CO)C(=O)N[C@@H](CCCNC(=N)N)C(=O)N[C@@H](CCC(=O)O)C(=O)N[C@@H](CCC(=O)O)C(=O)N[C@@H](CCCCN)C(=O)O)C(C)C` (H-RIPVSREEK-OH), the Activity was found to be 2. The figure for `CC[C@H](C)[C@H](NC(=O)[C@H](CCC(=O)O)NC(=O)[C@H](CCCNC(=N)N)NC(=O)[C@H](CO)NC(=O)[C@@H](NC(=O)[C@@H]1CCCN1C(=O)[C@@H](NC(=O)[C@H](C)N)[C@@H](C)CC)C(C)C)C(=O)N[C@@H](CCCCN)C(=O)O` (H-AIPVSREIK-OH) is 0.1; for `CC[C@H](C)[C@H](NC(=O)[C@H](C)N)C(=O)N[C@@H](CCCNC(=N)N)C(=O)N[C@H](C(=O)N[C@@H](CO)C(=O)N[C@@H](CCCNC(=N)N)C(=O)N[C@@H](CCC(=O)O)C(=O)N[C@@H](CCC(=O)O)C(=O)N[C@@H](CCCCN)C(=O)O)C(C)C` (H-AIRVSREEK-OH) it is 0.2.
